Hits are enriched below; roughly 2.3% of the tested compounds scored in any of these assays.
OXTR ag = human OXTR agonism | CHO-OTR cells, Fluo-8 calcium fluorescence; normalized: DMSO 0%, oxytocin 100% | activation, % at 3 µM | 320,000 compounds, 0.32% hits;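 active means activation above the mean of all tested compounds plus 3 SD, cutoff set per screening run, cut at about 20% in these data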;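 further: peak over basal fluorescence ratio from a 100 s FLIPR kinetic read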
V1aR counter = activates human V1a receptor in oxytocin agonist counter-screen. activation, % at 3 µM. 320,000 compounds, 0.25% hits. P37288. CHO-V1R cells, Fluo-8 calcium fluorescence, agonist mode; 0% DMSO, 100% 3 nM vasopressin. AID 2797;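 active means activation above the mean activation of all tested compounds plus 3 SD, per screening run, cut at about 20% in these data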;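 further: signal is peak over basal fluorescence ratio across a 100 second FLIPR read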
Target sequence (P37288 whole entry, looked up): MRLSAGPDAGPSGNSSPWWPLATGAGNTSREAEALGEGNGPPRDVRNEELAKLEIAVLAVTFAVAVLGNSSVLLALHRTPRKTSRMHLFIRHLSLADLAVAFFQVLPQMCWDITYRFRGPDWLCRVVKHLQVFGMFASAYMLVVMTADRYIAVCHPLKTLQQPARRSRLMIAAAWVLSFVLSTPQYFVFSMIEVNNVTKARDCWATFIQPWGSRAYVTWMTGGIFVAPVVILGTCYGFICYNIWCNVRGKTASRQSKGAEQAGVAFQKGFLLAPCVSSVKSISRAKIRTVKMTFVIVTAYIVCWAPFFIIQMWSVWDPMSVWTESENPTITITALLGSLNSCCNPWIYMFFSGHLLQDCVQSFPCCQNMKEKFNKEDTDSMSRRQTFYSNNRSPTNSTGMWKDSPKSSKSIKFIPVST
TAAR1 antagonist = antagonists of human TAAR1 | AID 624466 | 360,000 compounds, 1.5% hits | inhibition, % at 3 µM | CHO RD-HGA16 TAAR1, Fluo-8 calcium fluorescence, antagonist;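 active means inhibition above a per-plate cutoff, the mean inhibition of test compounds on that plate plus 3 SD, cut at about 49% in these data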;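 further: 0% = DMSO plus EC80 beta-PEA response and 100% = DMSO alone without agonist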
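Assay system: CHO-derived RD-HGA16 cells stably expressing human TAAR1 plus Gα16. Timing: 140 s kinetic read after compound, 140 s after agonist. Technique: kinetic Fluo-8 calcium fluorescence measurement. Measure: % inhibition of agonist calcium response.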
OXTR potentiate = potentiates the human oxytocin receptor response. P30559. CHO-OTR cells, Fluo-8 calcium fluorescence, potentiator mode; 0% = oxytocin EC15, 100% = EC100. activation, % at 3 µM. 320,000 compounds, 0.061% hits. AID 2445;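 active means activation above that plate's cutoff, the mean activation of tested compounds plus 3 SD, cut at about 6.6% in these data, passing the limit was not always enough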;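 further: 100% uses oxytocin at 75 nM as the full agonist control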
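Dosing: Single dose, 3.0 µM nominal final compound concentration | Material: Human OTR in CHO cells | Technique: Kinetic Fluo-8 calcium fluorescence | Benchmarks: EC15 oxytocin alone as 0%, 75 nM oxytocin as 100% | Probe or stimulus: Oxytocin at about EC15, sub-maximal agonist stimulus | Incubation: Compound 6 min at room temperature before oxytocin, 100 s read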
TAAR1 ag = human TAAR1 agonism | Q96RJ0 | CHO RD-HGA16 TAAR1, Fluo-8 calcium fluorescence; vehicle wells 0%, saturating PEA agonist 100% | activation, % at 3 µM | 360,000 compounds, 0.99% hits;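 active means activation above the mean activation of all test compounds in the run plus 3 SD, cut at about 38% in these data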
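Test system: RD-HGA16 (CHO) cells co-expressing Gα16 and hTAAR1 / Benchmarks: DMSO vehicle as 0%, PEA at EC100 as 100% / Repeats: no replicates (n 1) / Measure: % activation from peak over basal fluorescence ratio, DMSO-to-PEA scaled / Timing: 17-24 h plating, Fluo-8 75 min 37 °C, 30 min RT / Technique: kinetic Fluo-8 calcium fluorescence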
TAAR1 ag confirm = confirmation of human TAAR1 agonists; CHO RD-HGA16 TAAR1, Fluo-8 calcium fluorescence; scaled: DMSO 0%, maximal phenethylamine 100%; shares compounds with TAAR1 ag; 2,400 compounds, 82% hits; activation, % at 3 µM;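 active means activation above a cutoff set at the run's mean compound activation plus 3 SD, cut at about 39% in these data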
Ga16 ag counter = nonselective agonist in parental cells, TAAR1 agonist counter-screen; shares compounds with TAAR1 ag; CHO-Ga16 parental, Fluo-8 calcium fluorescence; normalized to maximal ATP response, DMSO zero; activation, % at 3 µM; 2,400 compounds, 50% hits;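 active means activation above the run cutoff, the mean activation over all tested wells plus 3 SD, cut at about 12% in these data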;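 further: 0% = DMSO wells and 100% = maximal ATP response on the peak over basal ratio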
TAAR1 desensitize = counter-screen for human TAAR1 agonists: agonists that desensitize TAAR1 | CHO RD-HGA16 hTAAR1, Fluo-8 calcium, beta-PEA response inhibition | 2,400 compounds, 46% hits | shares compounds with TAAR1 ag | AID 651951 | inhibition, % at 3 µM;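 active means inhibition above the run cutoff, the mean inhibition of all test compounds plus 3 SD, cut at about 49% in these data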;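 further: beta-PEA stimulus applied at its EC80; loss of beta-PEA calcium signal after compound pretreatment read as receptor desensitization; 0% = DMSO with beta-PEA at EC80 and 100% = DMSO alone without agonist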
Ga16 nonsel ant = counter-screen for TAAR1 agonists: nonselective Ga16 antagonists. shares compounds with TAAR1 ag. CHO-Ga16 ATP-induced calcium, Fluo-8 fluorescence. inhibition, % at 3 µM. 2,400 compounds, 39% hits. AID 651952;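 active means inhibition above the plate's mean compound inhibition plus 3 SD, computed per plate, cut at about 22% in these data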;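 further: 0% = EC80 ATP with DMSO and 100% = DMSO wells without ATP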
* marks the source's active call; other numbers are inactive results; . = no result given.

SMILES	OXTR ag	V1aR counter	TAAR1 antagonist	OXTR potentiate	TAAR1 ag	TAAR1 ag confirm	Ga16 ag counter	TAAR1 desensitize	Ga16 nonsel ant
CC(C)C(C)NC(=O)Cn1cnc2c(oc3ccccc32)c1=O (configuration not stated)	1	0	-1	-1	2	.	.	.	.
CCOC(=O)C1=C(C(=O)OCC)C2N(Cc3ccc(C#N)cc3)c3ccccc3[C@@]23C[C@@H](C(=O)OC)N(S(=O)(=O)c2ccc(C)cc2)C3=N1 (some centres not stated)	.	.	-30	.	1	.	.	.	.
CC(C)Cc1ccc(C(C)C(=O)Nc2ccc(O)cc2)cc1 (configuration not stated)	50*	44*	93*	-20	119*	108*	71*	101*	82*
COc1ccc(CN2C(=O)C(CC(=O)NCCc3ccccn3)CC(C(=O)N(C)C)=C2C)cc1 (configuration not stated)	.	.	-6	.	46*	62*	-1	12	4
Cc1ccc(-c2c(C(=O)N/N=C/c3cccc(Cl)c3)nnn2-c2nonc2N)cc1	2	1	35	-12	4	.	.	.	.
COC(=O)NC1c2ccccc2Oc2ccc(C)cc21 (configuration not stated)	-2	0	38	-2	43*	83*	38*	76*	34*
O=C1OC(N2CCN(C(=O)c3ccco3)CC2)c2ccccc21 (configuration not stated)	0	0	11	-4	52*	66*	0	17	8
Cc1cccc(C)c1[N+](=O)[O-]	.	.	-5	.	4	.	.	.	.
C=CCn1cc(/C=C/c2cc[n+](C)cc2)c2ccccc21	3	6	12	0	1	.	.	.	.
O=C(Nc1ccccc1)c1cc(C2CCCN(C(=O)CCc3ccccc3)C2)on1 (configuration not stated)	.	.	-14	.	1	.	.	.	.
Cc1cc(NC(=O)CN2C(=O)NC(C)(c3ccc(OC(F)F)cc3)C2=O)no1 (configuration not stated)	14	14	40	-24	83*	-4	-2	-8	-1
Cc1cc(N2CCN(C(=O)OC(C)(C)C)C[C@H]2C)ccc1N1CC[C@@H](O)C1	.	.	-11	.	5	.	.	.	.
O=C(C1CC1)N1CCC(c2nc(-c3ccc(S(=O)(=O)NCC4CCCO4)cc3)no2)CC1 (configuration not stated)	10	8	-1	-11	8	.	.	.	.
Cc1ccc(OCCN2C(=O)C(=O)c3cc(C)ccc32)cc1	0	-2	-18	-3	-3	.	.	.	.
N/C(Cc1cccc2ccccc12)=N\OC(=O)COc1ccccc1	-1	1	9	1	54*	61*	5	9	5
O=C(COC(=O)c1ccc(O)cc1)Nc1ccc(OC(F)F)cc1	12	13	3	-19	66*	49*	7	29	16
O=C(Nc1ccc(C(F)(F)F)cc1)c1cnc(N2CCN(c3ccccn3)CC2)c2ccccc12	1	1	11	-2	2	.	.	.	.
Cc1nccn1CC(=O)N/N=C/c1ccccc1O	2	-1	-15	-1	59*	63*	3	12	2
Cc1ccc(C)c2[nH]c(=O)c(C(c3nnnn3Cc3ccco3)N3CCc4ccccc4C3)cc12 (configuration not stated)	1	1	45	-8	52*	58*	3	7	5
O=c1oc2ccccc2cc1-c1nc2c(s1)CCc1ccccc1-2	-1	1	-19	-2	1	.	.	.	.
CN(C[C@@H](CC1CCCCC1)N(C[C@H](Cc1ccccc1)N(CCc1ccccc1)N=O)N=O)N=O	1	1	7	-7	60*	94*	2	36	-4
Cc1sc2ncnc(SCC(=O)NCC3CCCO3)c2c1C (configuration not stated)	1	1	23	3	4	.	.	.	.
O=c1[nH]c(=O)n(Cc2ccco2)c2c1C(C(F)(F)F)(C(F)(F)F)N=C(CCC1CCCCC1)N2	11	8	26	-8	58*	38*	21*	56*	35*
CC1CC(C)CN(C(=O)c2cccc(S(=O)(=O)NCc3ccccc3)c2)C1 (configuration not stated)	2	2	4	-2	58*	50*	2	14	15
COC(=O)C1=C(C)N(Cc2ccc(Cl)cc2)C(=S)NC1c1ccccc1 (configuration not stated)	.	.	30	.	-1	.	.	.	.
SMILES	OXTR ag	V1aR counter	TAAR1 antagonist	OXTR potentiate	TAAR1 ag	TAAR1 ag confirm	Ga16 ag counter	TAAR1 desensitize	Ga16 nonsel ant
Cc1cc(/C=C2/SC(=O)NC2=O)c(C)n1-c1ccc(N2CCOCC2)cc1	8	14	28	-11	54*	60*	38*	30	24*
COc1ccc([C@H]2/C=C\CN(S(=O)(=O)c3cccc4cccnc34)[C@@H](C)C(=O)N2Cc2ccc(F)cc2)cc1	1	1	41	-13	7	.	.	.	.
CC(=O)c1cccc(NC(=O)c2ccoc2C)c1	0	1	7	-2	6	.	.	.	.
O=C(C[C@@H]1CC[C@H](NC(=O)Cc2ccccn2)[C@@H](CO)O1)NCCc1ccccc1	.	.	-11	.	47*	63*	2	12	8
CC(C)c1onc(C(=O)NCCc2ccccc2)c1[N+](=O)[O-]	-1	0	.	-4	.	.	1	.	6
CCc1c(Cc2cccc(F)c2)ncn1CCc1ccccc1OC	.	.	-18	.	40*	50*	5	15	13
Cc1cc(=O)n2[nH]c(CCC(=O)O)nc2n1	1	1	-4	4	2	.	.	.	.
